In ChEMBL document CHEMBL4152188, “Design, synthesis and biological evaluation of C(4) substituted monobactams as antibacterial agents against multidrug-resistant Gram-negative bacteria” (Eur J Med Chem, 2018):
In brackets after ≈: the same amount, converted by molar mass.

Columns and labels:
Assay type in all cases: functional
Pseudomonas aeruginosa [1] = experiment: Antibacterial activity against IMP-4 producing Pseudomonas aeruginosa isolate 209321 after 18 hrs by CLSI broth microdilution method; settings: isolate 209321, 18 h
Pseudomonas aeruginosa [2] = experiment: Antibacterial activity against IMP-4 producing Pseudomonas aeruginosa isolate 209471 after 18 hrs in presence of BPL by CLSI broth microdilution method; settings: isolate 209471, 18 h
Outline: (§1)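 CLSI broth microdilution against clinical isolates (ESBL E. coli, KPC-2 MDR K. pneumoniae, IMP-4 MDR P. aeruginosa; five per species). Iron limitation: Mueller-Hinton broth supplemented with 16 mg/liter 2,2'-bipyridyl to complex iron and induce iron uptake systems. Read-out: MIC.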

Escherichia coli [3] = experiment: Antibacterial activity against Escherichia coli isolate 210737 after 18 hrs in presence of BPL by CLSI broth microdilution method; settings: isolate 210737, 18 h; outline: as §1
Escherichia coli [4] = experiment: Antibacterial activity against extended-spectrum beta-lactamase producing Escherichia coli isolate 212648 after 18 hrs by CLSI broth microdilution method; settings: isolate 212648, 18 h
Klebsiella pneumoniae [5] = experiment: Selectivity index, ratio of MIC for against KPC-2 producing Klebsiella pneumoniae isolate 212229 to MIC for against KPC-2 producing Klebsiella pneumoniae isolate 212229 in presence of BPL
Klebsiella pneumoniae [6] = experiment: Antibacterial activity against KPC-2 producing Klebsiella pneumoniae isolate 212229 after 18 hrs by CLSI broth microdilution method; settings: isolate 212229, 18 h
Klebsiella pneumoniae [7] = experiment: Antibacterial activity against KPC-2 producing Klebsiella pneumoniae isolate 212423 after 18 hrs by CLSI broth microdilution method; settings: isolate 212423, 18 h
Escherichia coli [8] = experiment: Antibacterial activity against extended-spectrum beta-lactamase producing Escherichia coli isolate 208687 after 18 hrs in presence of BPL by CLSI broth microdilution method; settings: isolate 208687, 18 h; outline: as §1
Escherichia coli [9] = experiment: Antibacterial activity against extended-spectrum beta-lactamase producing Escherichia coli isolate 209285 after 18 hrs by CLSI broth microdilution method; settings: isolate 209285, 18 h
Pseudomonas aeruginosa [10] = experiment: Antibacterial activity against IMP-4 producing Pseudomonas aeruginosa isolate 207272 after 18 hrs in presence of BPL by CLSI broth microdilution method; settings: isolate 207272, 18 h; outline: as §1
Klebsiella pneumoniae [11] = experiment: Antibacterial activity against KPC-2 producing Klebsiella pneumoniae isolate 209735 after 18 hrs by CLSI broth microdilution method; settings: isolate 209735, 18 h
Klebsiella pneumoniae [12] = experiment: Selectivity index, ratio of MIC for against KPC-2 producing Klebsiella pneumoniae isolate 209632 to MIC for against KPC-2 producing Klebsiella pneumoniae isolate 209632 in presence of BPL
Klebsiella pneumoniae [13] = experiment: Selectivity index, ratio of MIC for against KPC-2 producing Klebsiella pneumoniae isolate 209735 to MIC for against KPC-2 producing Klebsiella pneumoniae isolate 209735 in presence of BPL
Klebsiella pneumoniae [14] = experiment: Selectivity index, ratio of MIC for against KPC-2 producing Klebsiella pneumoniae isolate 212232 to MIC for against KPC-2 producing Klebsiella pneumoniae isolate 212232 in presence of BPL
Escherichia coli [15] = experiment: Antibacterial activity against extended-spectrum beta-lactamase producing Escherichia coli isolate 106342 after 18 hrs by CLSI broth microdilution method; settings: isolate 106342, 18 h
Escherichia coli [16] = experiment: Selectivity index, ratio of MIC for against extended-spectrum beta-lactamase producing Escherichia coli isolate 209285 to MIC for extended-spectrum beta-lactamase producing Escherichia coli isolate 209285 in presence of BPL
Klebsiella pneumoniae [17] = experiment: Antibacterial activity against KPC-2 producing Klebsiella pneumoniae isolate 212232 after 18 hrs in presence of BPL by CLSI broth microdilution method; settings: isolate 212232, 18 h; outline: as §1
Escherichia coli [18] = experiment: Antibacterial activity against extended-spectrum beta-lactamase producing Escherichia coli isolate 106342 after 18 hrs in presence of BPL by CLSI broth microdilution method; settings: isolate 106342, 18 h; outline: as §1
Escherichia coli [19] = experiment: Antibacterial activity against Escherichia coli isolate 210737 after 18 hrs by CLSI broth microdilution method; settings: isolate 210737, 18 h
Escherichia coli [20] = experiment: Selectivity index, ratio of MIC for against extended-spectrum beta-lactamase producing Escherichia coli isolate 208687 to MIC for extended-spectrum beta-lactamase producing Escherichia coli isolate 208687 in presence of BPL
Klebsiella pneumoniae [21] = experiment: Antibacterial activity against KPC-2 producing Klebsiella pneumoniae isolate 209632 after 18 hrs by CLSI broth microdilution method; settings: isolate 209632, 18 h
Escherichia coli [22] = experiment: Selectivity index, ratio of MIC for against extended-spectrum beta-lactamase producing Escherichia coli isolate 106342 to MIC for extended-spectrum beta-lactamase producing Escherichia coli isolate 106342 in presence of BPL
Pseudomonas aeruginosa [23] = experiment: Selectivity index, ratio of MIC for against IMP-4 producing Pseudomonas aeruginosa isolate 208247 to MIC for against IMP-4 producing Pseudomonas aeruginosa isolate 208247 in presence of BPL
Escherichia coli [24] = experiment: Selectivity index, ratio of MIC for against Escherichia coli isolate 210737 to MIC for Escherichia coli isolate 210737 in presence of BPL
Klebsiella pneumoniae [25] = experiment: Antibacterial activity against KPC-2 producing Klebsiella pneumoniae isolate 212229 after 18 hrs in presence of BPL by CLSI broth microdilution method; settings: isolate 212229, 18 h; outline: as §1
Klebsiella pneumoniae [26] = experiment: Antibacterial activity against KPC-2 producing Klebsiella pneumoniae isolate 212423 after 18 hrs in presence of BPL by CLSI broth microdilution method; settings: isolate 212423, 18 h; outline: as §1
Klebsiella pneumoniae [27] = experiment: Antibacterial activity against KPC-2 producing Klebsiella pneumoniae isolate 209632 after 18 hrs in presence of BPL by CLSI broth microdilution method; settings: isolate 209632, 18 h; outline: as §1
Pseudomonas aeruginosa [28] = experiment: Antibacterial activity against IMP-4 producing Pseudomonas aeruginosa isolate 212886 after 18 hrs by CLSI broth microdilution method; settings: isolate 212886, 18 h
Escherichia coli [29] = experiment: Antibacterial activity against extended-spectrum beta-lactamase producing Escherichia coli isolate 212648 after 18 hrs in presence of BPL by CLSI broth microdilution method; settings: isolate 212648, 18 h; outline: as §1
Escherichia coli [30] = experiment: Antibacterial activity against extended-spectrum beta-lactamase producing Escherichia coli isolate 209285 after 18 hrs in presence of BPL by CLSI broth microdilution method; settings: isolate 209285, 18 h; outline: as §1
Pseudomonas aeruginosa [31] = experiment: Antibacterial activity against IMP-4 producing Pseudomonas aeruginosa isolate 208247 after 18 hrs in presence of BPL by CLSI broth microdilution method; settings: isolate 208247, 18 h; outline: as §1
Pseudomonas aeruginosa [32] = experiment: Selectivity index, ratio of MIC for against IMP-4 producing Pseudomonas aeruginosa isolate 212886 to MIC for against IMP-4 producing Pseudomonas aeruginosa isolate 212886 in presence of BPL
Pseudomonas aeruginosa [33] = experiment: Antibacterial activity against IMP-4 producing Pseudomonas aeruginosa isolate 212886 after 18 hrs in presence of BPL by CLSI broth microdilution method; settings: isolate 212886, 18 h; outline: as §1
Pseudomonas aeruginosa [34] = experiment: Selectivity index, ratio of MIC for against IMP-4 producing Pseudomonas aeruginosa isolate 209471 to MIC for against IMP-4 producing Pseudomonas aeruginosa isolate 209471 in presence of BPL
Klebsiella pneumoniae [35] = experiment: Antibacterial activity against KPC-2 producing Klebsiella pneumoniae isolate 209735 after 18 hrs in presence of BPL by CLSI broth microdilution method; settings: isolate 209735, 18 h; outline: as §1
Klebsiella pneumoniae [36] = experiment: Antibacterial activity against KPC-2 producing Klebsiella pneumoniae isolate 212232 after 18 hrs by CLSI broth microdilution method; settings: isolate 212232, 18 h
Pseudomonas aeruginosa [37] = experiment: Selectivity index, ratio of MIC for against IMP-4 producing Pseudomonas aeruginosa isolate 207272 to MIC for against IMP-4 producing Pseudomonas aeruginosa isolate 207272 in presence of BPL
Pseudomonas aeruginosa [38] = experiment: Antibacterial activity against IMP-4 producing Pseudomonas aeruginosa isolate 207272 after 18 hrs by CLSI broth microdilution method; settings: isolate 207272, 18 h
Klebsiella pneumoniae [39] = experiment: Selectivity index, ratio of MIC for against KPC-2 producing Klebsiella pneumoniae isolate 212423 to MIC for against KPC-2 producing Klebsiella pneumoniae isolate 212423 in presence of BPL
Pseudomonas aeruginosa [40] = experiment: Antibacterial activity against IMP-4 producing Pseudomonas aeruginosa isolate 209321 after 18 hrs in presence of BPL by CLSI broth microdilution method; settings: isolate 209321, 18 h; outline: as §1
Pseudomonas aeruginosa [41] = experiment: Selectivity index, ratio of MIC for against IMP-4 producing Pseudomonas aeruginosa isolate 209321 to MIC for against IMP-4 producing Pseudomonas aeruginosa isolate 209321 in presence of BPL
Escherichia coli [42] = experiment: Selectivity index, ratio of MIC for against extended-spectrum beta-lactamase producing Escherichia coli isolate 212648 to MIC for extended-spectrum beta-lactamase producing Escherichia coli isolate 212648 in presence of BPL
Pseudomonas aeruginosa [43] = experiment: Antibacterial activity against IMP-4 producing Pseudomonas aeruginosa isolate 209471 after 18 hrs by CLSI broth microdilution method; settings: isolate 209471, 18 h
Escherichia coli [44] = experiment: Antibacterial activity against extended-spectrum beta-lactamase producing Escherichia coli isolate 208687 after 18 hrs by CLSI broth microdilution method; settings: isolate 208687, 18 h
Pseudomonas aeruginosa [45] = experiment: Antibacterial activity against IMP-4 producing Pseudomonas aeruginosa isolate 208247 after 18 hrs by CLSI broth microdilution method; settings: isolate 208247, 18 h

- MIC (Pseudomonas aeruginosa [1]): 32 µg/mL (≈ 51.1 µM)
- MIC (Pseudomonas aeruginosa [2]): 32 µg/mL
- MIC (Escherichia coli [3]): 2 µg/mL
- MIC (Escherichia coli [4]): 8 µg/mL (≈ 12.8 µM)
- MIC (Klebsiella pneumoniae [6]): 1 µg/mL (≈ 1.6 µM)
- MIC (Klebsiella pneumoniae [7]): 2 µg/mL (≈ 3.19 µM)
- MIC (Escherichia coli [8]): 2 µg/mL
- MIC (Escherichia coli [9]): 8 µg/mL (≈ 12.8 µM)
- MIC (Pseudomonas aeruginosa [10]): 32 µg/mL
- MIC (Klebsiella pneumoniae [11]): 2 µg/mL (≈ 3.19 µM)
- MIC (Escherichia coli [15]): 8 µg/mL (≈ 12.8 µM)
- MIC (Klebsiella pneumoniae [17]): 0.125 µg/mL
- MIC (Escherichia coli [18]): 4 µg/mL
- MIC (Escherichia coli [19]): 2 µg/mL (≈ 3.19 µM)
- MIC (Klebsiella pneumoniae [21]): 0.5 µg/mL (≈ 0.798 µM)
- MIC (Klebsiella pneumoniae [25]): 0.25 µg/mL
- MIC (Klebsiella pneumoniae [26]): 0.5 µg/mL
- MIC (Klebsiella pneumoniae [27]): 0.125 µg/mL
- MIC (Pseudomonas aeruginosa [28]): > 64 µg/mL
- MIC (Escherichia coli [29]): 2 µg/mL
- MIC (Escherichia coli [30]): 4 µg/mL
- MIC (Pseudomonas aeruginosa [31]): 32 µg/mL
- MIC (Pseudomonas aeruginosa [33]): 32 µg/mL
- MIC (Klebsiella pneumoniae [35]): 0.25 µg/mL
- MIC (Klebsiella pneumoniae [36]): 2 µg/mL (≈ 3.19 µM)
- MIC (Pseudomonas aeruginosa [38]): 32 µg/mL (≈ 51.1 µM)
- MIC (Pseudomonas aeruginosa [40]): 32 µg/mL
- MIC (Pseudomonas aeruginosa [43]): 32 µg/mL (≈ 51.1 µM)
- MIC (Escherichia coli [44]): 8 µg/mL (≈ 12.8 µM)
- MIC (Pseudomonas aeruginosa [45]): 32 µg/mL (≈ 51.1 µM)
SMILES: CC(C)C(O/N=C(\C(=O)N[C@@H]1C(=O)N(S(=O)(=O)O)[C@@H]1COS(=O)(=O)O)c1csc(N)n1)c1cc(=O)c(O)cn1O (stereo not given in full)
- Selectivity Index (Klebsiella pneumoniae [5]): 4
- Selectivity Index (Klebsiella pneumoniae [12]): 4
- Selectivity Index (Klebsiella pneumoniae [13]): 8
- Selectivity Index (Klebsiella pneumoniae [14]): 16
- Selectivity Index (Escherichia coli [16]): 2
- Selectivity Index (Escherichia coli [20]): 4
- Selectivity Index (Escherichia coli [22]): 2
- Selectivity Index (Pseudomonas aeruginosa [23]): 1
- Selectivity Index (Escherichia coli [24]): 1
- Selectivity Index (Pseudomonas aeruginosa [32]): >2
- Selectivity Index (Pseudomonas aeruginosa [34]): 1
- Selectivity Index (Pseudomonas aeruginosa [37]): 1
- Selectivity Index (Klebsiella pneumoniae [39]): 4
- Selectivity Index (Pseudomonas aeruginosa [41]): 1
- Selectivity Index (Escherichia coli [42]): 4
